Source: ChEMBL document CHEMBL3856258, “Phosphonate-based irreversible inhibitors of human γ-glutamyl transpeptidase (GGT). GGsTop is a non-toxic and highly selective inhibitor with critical electrostatic interaction with an active-site residue Lys562 for enhanced inhibitory activity” (Bioorg Med Chem, 2016)
The source made the active and inactive calls. The rule behind the calls is not given here.

Legend:
Homo sapiens = species: Homo sapiens; experiment: Irreversible inhibition of human GGT using gamma-Glu-AMC as substrate assessed as association rate constant by […] analysis
Outline: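 The enzyme source was a commercial human GGT preparation carrying bovine serum albumin as stabilizer (GGT <1% of protein). Hydrolytic activity was followed with γ-Glu-AMC as substrate. Irreversible inactivation was expressed as kon, the second-order rate constant for the inhibitor–enzyme reaction.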

Escherichia coli K-12 = experiment: Irreversible inhibition of Escherichia coli K-12 SH642 GGT using gamma-Glu-AMC as substrate assessed as association rate constant by […] analysis
Outline: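 GGT was purified from the periplasmic fraction of recombinant E. coli K-12 SH642. Hydrolytic activity was followed with γ-Glu-AMC as substrate. Irreversible inactivation was expressed as kon, the second-order rate constant for the inhibitor–enzyme reaction.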

Escherichia coli [1] = experiment: Inhibition of glutaminase activity of Escherichia coli asparagine synthetase B at 0.1 mM using L-glutamine as substrate after 30 to 120 mins in presence of L-glutamate dehydrogenase and NAD+
Outline: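 Enzyme (60 µg) preincubated at 30 °C with inhibitor in 100 mM Tris-HCl pH 7.5, 8 mM MgCl2, 100 mM NaCl, 0.5 mM DTT. Aliquots taken at 30 and 120 min. Glutaminase reaction: 100 mM EPPS pH 8, 20 mM L-Gln, 37 °C for 10 min, then TCA quench. Glutamate read as NADH via glutamate dehydrogenase in glycine–hydrazine pH 9 with ADP and NAD+.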

[2] = Cytotoxicity against CHL cells assessed as structural aberrations at 20 ug/ml preincubated for 6 hrs followed by 18 hrs incubation in fresh medium in presence of S9 fraction by Giemsa-staining-based microscopic analysis; format: toxicity, cell-based, Cricetulus griseus; conditions: chinese hamster
[3] = Cytotoxicity against CHL cells assessed as chromatid gap at 20 ug/ml preincubated for 6 hrs followed by 18 hrs incubation in fresh medium in presence of S9 fraction by Giemsa-staining-based microscopic analysis; format: toxicity, cell-based, Cricetulus griseus; conditions: chinese hamster
[4] = Cytotoxicity against CHL cells assessed as number of cells with numerical aberrations at 20 ug/ml preincubated for 6 hrs followed by 18 hrs incubation in fresh medium in presence of S9 fraction by Giemsa staining-based microscopic analysis relative to control; format: toxicity, cell-based, Cricetulus griseus; conditions: chinese hamster
Salmonella typhimurium [5] = experiment: Genotoxicity in Salmonella typhimurium TA1537 assessed as number of revertant colonies per plate at 80 ug/plate after 20 mins in absence of S9 fraction by Ames test (reference value: 9); format: toxicity, organism-based; conditions: salmonella enterica subsp. enterica serovar typhimurium
Salmonella typhimurium [6] = experiment: Genotoxicity in Salmonella typhimurium TA100 assessed as number of revertant colonies per plate at 1 ug/plate after 20 mins in presence of S9 fraction by Ames test (reference value: 142); format: toxicity, organism-based; conditions: salmonella enterica subsp. enterica serovar typhimurium
Salmonella typhimurium [7] = experiment: Genotoxicity in Salmonella typhimurium TA1535 assessed as number of revertant colonies per plate at 2 ug/plate after 20 mins in presence of S9 fraction by Ames test (reference value: 13); format: toxicity, organism-based; conditions: salmonella enterica subsp. enterica serovar typhimurium
Escherichia coli [8] = experiment: Genotoxicity in Escherichia coli WP2uvrA assessed as number of revertant colonies per plate at 10 ug/plate after 20 mins in presence of S9 fraction by Ames test (reference value: 26); format: toxicity; conditions: s9, 20 min
Salmonella typhimurium [9] = experiment: Genotoxicity in Salmonella typhimurium TA98 assessed as number of revertant colonies per plate at 0.5 ug/plate after 20 mins in presence of S9 fraction by Ames test (reference value: 26); format: toxicity, organism-based; conditions: salmonella enterica subsp. enterica serovar typhimurium
Salmonella typhimurium [10] = experiment: Genotoxicity in Salmonella typhimurium TA1537 assessed as number of revertant colonies per plate at 2 ug/plate after 20 mins in presence of S9 fraction by Ames test (reference value: 15); format: toxicity, organism-based; conditions: salmonella enterica subsp. enterica serovar typhimurium
[11] = Cytotoxicity against CHL cells assessed as structural aberrations at 0.05 ug/ml preincubated for 6 hrs followed by 18 hrs incubation in fresh medium in absence of S9 fraction by Giemsa-staining-based microscopic analysis; format: toxicity, cell-based, Cricetulus griseus; conditions: chinese hamster
[12] = Cytotoxicity against CHL cells assessed as chromatid gap at 0.05 ug/ml preincubated for 6 hrs followed by 18 hrs incubation in fresh medium in absence of S9 fraction by Giemsa-staining-based microscopic analysis; format: toxicity, cell-based, Cricetulus griseus; conditions: chinese hamster
[13] = Cytotoxicity against CHL cells assessed as structural aberrations at 0.05 ug/ml after 24 hrs by Giemsa-staining-based microscopic analysis; format: toxicity, cell-based, Cricetulus griseus; conditions: chinese hamster
[14] = Cytotoxicity against CHL cells assessed as chromatid gap at 0.05 ug/ml after 24 hrs by Giemsa-staining-based microscopic analysis; format: toxicity, cell-based, Cricetulus griseus; conditions: chinese hamster
[15] = Cytotoxicity against CHL cells assessed as number of cells with numerical aberrations at 0.05 ug/ml preincubated for 6 hrs followed by 18 hrs incubation in fresh medium in absence of S9 fraction by Giemsa-staining-based microscopic analysis relative to control; format: toxicity, cell-based, Cricetulus griseus; conditions: chinese hamster
[16] = Cytotoxicity against CHL cells assessed as number of cells with numerical aberrations at 0.05 ug/ml after 24 hrs by Giemsa staining-based microscopic analysis relative to control; format: toxicity, cell-based, Cricetulus griseus; conditions: chinese hamster
[17] = Hydrolytic stability of the compound in D2O assessed as formation of monomethyl phosphonate and phenol at 23 degC up to 28 days by 31P NMR spectroscopy; format: physicochemical; conditions: 672 h
Salmonella typhimurium [18] = experiment: Genotoxicity in Salmonella typhimurium TA98 assessed as number of revertant colonies per plate at 1 ug/plate after 20 mins in absence of S9 fraction by Ames test (reference value: 21); format: toxicity, organism-based; conditions: salmonella enterica subsp. enterica serovar typhimurium
[19] = Hydrolytic stability of the compound in D2O assessed as formation of monomethyl phosphonate and phenol at 23 degC after 28 days by 31P NMR spectroscopy; format: physicochemical; conditions: 672 h

Molecule `COP(=O)(CCC(N)C(=O)O)Oc1cccc(CCC(=O)O)c1` (mixture of isomers) has a K (Homo sapiens) of 7.7 M⁻¹ s⁻¹ and a K (Escherichia coli K-12) of 71 M⁻¹ s⁻¹.

For `NC(CCP(=O)(Oc1ccccc1)Oc1cccc(CC(=O)O)c1)C(=O)O` (mixture of isomers), the K (Homo sapiens) was 40 M⁻¹ s⁻¹.

With `N[C@H](C(=O)O)[C@@H]1CC(Cl)=NO1` the inhibition (Escherichia coli [1]) was “Active”.

`COP(=O)(CCC(N)C(=O)O)Oc1cccc(CC(N)=O)c1` (mixture of isomers) gave a K (Homo sapiens) of 1.9 M⁻¹ s⁻¹ and a K (Escherichia coli K-12) of 400 M⁻¹ s⁻¹.

For `CCOC(=O)Cc1cccc(OP(=O)(CCC(N)C(=O)O)OC)c1` (mixture of isomers), the K (Homo sapiens) was 1.2 M⁻¹ s⁻¹ and the K (Escherichia coli K-12) was 120 M⁻¹ s⁻¹.

Work on `NC(CCP(=O)(Oc1ccccc1)Oc1ccccc1)C(=O)O` (racemic) yielded a K (Homo sapiens) of 0.41 M⁻¹ s⁻¹ and a K (Escherichia coli K-12) of 27.8 M⁻¹ s⁻¹.

`c1ccc2c(c1)cc1ccc3cccc4ccc2c1c34` [BENZO[DEF]CHRYSENE] gave an Activity [2] of 46%, an Activity [3] of 6% and an Activity [4] of 1%.

For `Nc1c2ccccc2nc2ccccc12` [AMINACRINE], the Activity (Salmonella typhimurium [5]) was 320.

Work on `Nc1ccc2cc3ccccc3cc2c1` [2-AMINOANTHRACENE] yielded an Activity (Salmonella typhimurium [6]) of 694, an Activity (Salmonella typhimurium [7]) of 299 and an Activity (Escherichia coli [8]) of 495. For the same molecule, the Activity (Salmonella typhimurium [9]) was 421 and the Activity (Salmonella typhimurium [10]) was 154.

Molecule `COP(=O)(CCC(N)C(=O)O)Oc1ccc(C(=O)O)cc1` (mixture of isomers) has a K (Homo sapiens) of 5.2 M⁻¹ s⁻¹ and a K (Escherichia coli K-12) of 3200 M⁻¹ s⁻¹.

For `CO[C@@]12[C@H](COC(N)=O)C3=C(C(=O)C(C)=C(N)C3=O)N1C[C@@H]1N[C@@H]12` [MITOMYCIN], the Activity [11] was 40%, the Activity [12] was 3% and the Activity [13] was 40%. For the same molecule, the Activity [14] was 0%, the Activity [15] was 2% and the Activity [16] was 0%.

With `COP(=O)(CCC(N)C(=O)O)Oc1ccc(CC(=O)O)cc1` (stereo not drawn) the K (Homo sapiens) was 0.33 M⁻¹ s⁻¹, the K (Escherichia coli K-12) was 210 M⁻¹ s⁻¹ and the Stability [17] was “Stable”.

Molecule `O=[N+]([O-])c1ccc2c(c1)Cc1ccccc1-2` [2-NITROFLUORENE] has an Activity (Salmonella typhimurium [18]) of 442.

With `COP(=O)(CCC(N)C(=O)O)Oc1cccc([N+](=O)[O-])c1` (mixture of isomers) the K (Homo sapiens) was 49 M⁻¹ s⁻¹, the K (Escherichia coli K-12) was 5100 M⁻¹ s⁻¹ and the Stability [19] was “Unstable”.

For `COP(=O)(CCC(N)C(=O)O)Oc1cccc(C(=O)O)c1` (mixture of isomers), the K (Homo sapiens) was 1.6 M⁻¹ s⁻¹ and the K (Escherichia coli K-12) was 450 M⁻¹ s⁻¹.

Work on `COP(=O)(CCC(N)C(=O)O)Oc1ccccc1` (stereo not drawn) yielded a K (Homo sapiens) of 0.4 M⁻¹ s⁻¹ and a K (Escherichia coli K-12) of 120 M⁻¹ s⁻¹.
